According to ChEMBL document CHEMBL1955761, “Privileged scaffolds or promiscuous binders: a comparative study on rhodanines and related heterocycles in medicinal chemistry” (J Med Chem, 2012):
Active and inactive are the calls of the source.

What was measured:
[1] = tested on: Dengue virus; experiment: Inhibition of Dengue virus NS2B-NS3 protease using Abz-NleKRRS-3-(NO2)Y as substrate at 50 uM preincubated for 15 mins measured every sec for 15 mins by fluorimetric analysis
[2] = target: Prothrombin (Bos taurus) (UniProt P00735); experiment: Inhibition of bovine plasma thrombin using Boc-Val-Pro-Arg-AMC as substrate at 25 uM preincubated for 15 mins measured after 10 mins by fluorimetric assay
In short: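 Purchased bovine plasma thrombin at 10 nM final, preincubated 15 min with 25 μM inhibitor; reaction started with 50 μM substrate. Buffer 50 mM Tris-HCl pH 7.5, 150 mM NaCl, 0.05% Tween 20. Triplicate, averaged.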

[3] = tested on: Escherichia coli; experiment: Inhibition of Escherichia coli MurA using PEP as substrate assessed as inorganic phosphate release at 25 uM preincubated for 10 mins measured after 60 mins […]
[4] = tested on: Escherichia coli; experiment: Inhibition of Escherichia coli MetAP at 10 uM after 15 mins by fluorescence analysis

inhibition [1]	inhibition [2]	inhibition [3]	inhibition [4]	Compound
inactive	10%	64%	inactive	CCCC/C=C/C1NC(=S)NC1=O (stereo not given)
15%	29%	inactive	12%	O=C1NC(=O)/C(=C/c2ccccn2)S1
47%	28%	43%	inactive	O=C1NC(=S)S/C1=C\c1sccc1Cl
12%	inactive	13%	58%	C/C(=C1/NC(=S)NC1=O)c1ccc(C2CCCCC2)cc1
11%	24%	30%	11%	O=C1NC(=O)/C(=C/c2cccs2)S1
51%	20%	62%	12%	COc1ccc(/C=C/C=C2\SC(=S)NC2=O)cc1
36%	inactive	inactive	46%	O=C1NC(=O)/C(=C/c2ccc3ccccc3c2)N1
17%	11%	25%	10%	COc1cccc(/C=C2\SC(=O)NC2=O)c1
inactive	inactive	12%	inactive	CC(=O)N1C(=S)NC(=O)[C@@H]1CCCCN
27%	25%	inactive	inactive	O=C1NC(=S)S/C1=C\c1c(F)c(F)c(F)c(F)c1F
50%	13%	inactive	inactive	COc1ccc(/C=C2\NC(=S)NC2=O)cc1
36%	23%	46%	86%	O=C1NC(=S)N/C1=C\c1ccc(O)c(O)c1
19%	27%	100%	inactive	COc1cc(/C=C2\SC(=O)NC2=O)ccc1O
46%	14%	22%	inactive	O=C1NC(=S)N/C1=C\c1ccco1
18%	inactive	10%	17%	CCCC/C=C/C1SC(=S)NC1=O (stereo not given)
inactive	inactive	inactive	13%	O=C1NC(=O)/C(=C/c2ccc([N+](=O)[O-])cc2)S1
18%	inactive	inactive	inactive	COc1cccc(/C=C2\NC(=O)NC2=O)c1
47%	38%	13%	95%	O=C1NC(=S)N/C1=C\c1ccccn1
13%	28%	inactive	inactive	O=C1NC(=O)/C(=C/c2ccc(Cl)cc2Cl)S1
inactive	inactive	inactive	inactive	O=C1NC(=O)C(Cc2cccs2)N1 (stereo not given)

inhibition [1]	inhibition [2]	inhibition [3]	inhibition [4]	Compound
10%	inactive	25%	inactive	NC(=O)CC[C@@H]1NC(=S)NC1=O
56%	28%	15%	14%	O=C1NC(=S)S/C1=C\c1ccc2ccccc2c1
26%	inactive	inactive	inactive	O=C1NC(=O)/C(=C/c2ccc([N+](=O)[O-])cc2)N1
13%	18%	48%	27%	COc1ccc(/C=C/C=C2\NC(=S)NC2=O)cc1
46%	25%	65%	11%	O=C1NC(=S)S/C1=C\c1ccc([N+](=O)[O-])cc1
46%	19%	19%	inactive	O=C1NC(=S)N/C1=C\c1sccc1Cl
35%	19%	15%	13%	O=C1NC(=S)N/C1=C\c1ccc([N+](=O)[O-])cc1
38%	23%	72%	26%	COc1cc(/C=C2\NC(=S)NC2=O)ccc1O
inactive	19%	62%	12%	O=C1NC(=O)/C(=C/c2ccc(Br)s2)S1
48%	39%	11%	inactive	O=C1NC(=S)N/C1=C\c1ccc(O)cc1
44%	18%	inactive	inactive	O=C1NC(=S)S/C1=C\c1cccs1
37%	11%	inactive	inactive	N#Cc1ccc(/C=C2\NC(=S)NC2=O)cc1
30%	20%	inactive	12%	C/C(=C1/SC(=O)NC1=O)c1ccc2ccccc2c1
inactive	inactive	inactive	inactive	O=C1NC(=S)NC1Cc1cccs1 (stereo not given)
inactive	inactive	inactive	11%	Cc1ccc(/C=C2\NC(=O)NC2=O)cc1
inactive	inactive	inactive	inactive	O=C1CNC(=O)N1
53%	31%	18%	18%	O=C1NC(=S)S/C1=C\c1cnc[nH]1
inactive	19%	inactive	inactive	O=C1NC(=O)/C(=C/c2ccc3ccccc3c2)S1
44%	20%	18%	11%	COc1ccc(/C=C2\NC(=S)NC2=O)cc1OC
12%	inactive	inactive	inactive	O=C1NC(=O)/C(=C/c2c(F)c(F)c(F)c(F)c2F)S1
